Experiments:
[1] = The half-life period in vitro in rat small Intestine Homogenate; format: ADME
Procedure, shortened: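 Small intestine from rats fasted 20 h, saline-washed, homogenized in 8 vol 1/10 M sodium phosphate pH 7.4, spun at 600g for 15 min; supernatant (1.0 mL) given 10 µL drug (5 mg/mL in 80% aqueous acetonitrile), 37 °C, 60 min. Aliquots quenched at intervals with acetonitrile containing internal standard and analyzed by HPLC. Half-life (min), mean of two experiments.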

[2] = The half-life period in vitro in plasma; format: ADME, cell-free
Procedure, shortened: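 Rat plasma (1.0 mL) spiked with 5 µL of drug dissolved at 2 mg/mL in 80% aqueous acetonitrile, incubated at 37 °C for 60 min. Parent drug and products followed by ion-paired HPLC with internal standard; metabolites identified by retention times of synthesized authentic samples. Stability expressed as half-life (min), mean of two separate experiments.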

Structure (SMILES)	half-life [1]	half-life [2]
CCN(CC(=O)O)C(=O)/C(C)=C/c1ccc(C(=O)Oc2ccc(C(=N)N)cc2)cc1	> 60 min	60 min
C/C(=C\c1ccc(C(=O)Oc2ccc(C(=N)N)cc2)cc1)C(=O)N(CC(=O)O)Cc1ccccc1	50 min	> 60 min
C=CCN(CCC(=O)O)C(=O)/C(C)=C/c1ccc(C(=O)Oc2ccc(C(=N)N)cc2)cc1	> 60 min	47 min
C=CCN(CCCC(=O)OCC)C(=O)/C(C)=C/c1ccc(C(=O)Oc2ccc(C(=N)N)cc2)cc1		< 1 min
CCOC(=O)C(C(=O)OCC)N(CCCC(=O)O)C(=O)/C(C)=C/c1ccc(C(=O)Oc2ccc(C(=N)N)cc2)cc1		29 min
C=CCN(CCCC(=O)O)C(=O)/C(C)=C/c1ccc(C(=O)Oc2ccc(C(=N)N)cc2)cc1	55 min	> 60 min
C/C(=C\c1ccc(C(=O)Oc2ccc(C(=N)N)cc2)cc1)C(=O)N(CC(=O)O)C1CCCC1	42 min	23 min
CCOC(=O)CCCN(C(=O)/C(C)=C/c1ccc(C(=O)Oc2ccc(C(=N)N)cc2)cc1)C(C(=O)OCC)C(=O)OCC		< 1 min
C=CCN(CCC(=O)OCC)C(=O)/C(C)=C/c1ccc(C(=O)Oc2ccc(C(=N)N)cc2)cc1		< 1 min
C/C(=C\c1ccc(C(=O)Oc2ccc(C(=N)N)cc2)cc1)C(=O)N(CCO)Cc1ccccc1	41 min	< 5 min
CCOC(=O)CN(Cc1ccccc1)C(=O)/C(C)=C/c1ccc(C(=O)Oc2ccc(C(=N)N)cc2)cc1	44 min	< 1 min
C/C(=C\c1ccc(C(=O)Oc2ccc(C(=N)N)cc2)cc1)C(=O)N(CC(=O)O)C1CCCCC1	49 min	> 60 min
CCOC(=O)CN(C(=O)/C(C)=C/c1ccc(C(=O)Oc2ccc(C(=N)N)cc2)cc1)C1CCCCC1	> 60 min	< 5 min
CCOC(=O)CN(C(=O)/C(C)=C/c1ccc(C(=O)Oc2ccc(C(=N)N)cc2)cc1)C1CCCC1	> 60 min	< 5 min
CCOC(=O)CCCN(C(=O)/C(C)=C/c1ccc(C(=O)Oc2ccc(C(=N)N)cc2)cc1)C(C(=O)O)C(=O)OCC (stereo not given)		14 min
